These results are taken from ChEMBL document CHEMBL1641448, “2-Hydroxycurcuminoid induces apoptosis of human tumor cells through the reactive oxygen species-mitochondria pathway” (2011).

The test system of test [1] is SW-620. Kind of test: Cytotoxicity against human SW620 cells after 48 hrs […]. To be noted: SW-620, 48 h. Format: functional. An outline of the steps: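 SW620 human colorectal tumor cells were exposed to a range of concentrations for 48 h. Cells were counted and GI50 was derived from growth inhibition.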
In test [2] the test system is SW-620. As to the kind of experiment: Induction of ROS generation in human SW620 cells at 20 uM after 2 hrs relative to control. It is filed as functional. In outline:
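SW620 cells were treated for 2 h. Intracellular ROS was read fluorimetrically with the DCF-DA probe (excitation 485 nm, emission 535 nm) and compared with DMSO-treated cells.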

A further test deals with DLD-1. Kind of test: Cytotoxicity against human DLD1 cells after 48 hrs by WST1 assay. Format: functional, cell-based.
Test [3] has as its system SW-620. As to the kind of experiment: Induction of apoptosis in human SW620 cells assessed as decrease in mitochondrial membrane potential after 6 to 12 hrs. Format: functional, cell-based. An outline of the steps:
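Mitochondrial membrane potential in SW620 cells was followed as the red:green ratio (A590:A520) over 6–12 h of treatment.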

A further test deals with HCT-116. As to the kind of experiment: Cytotoxicity against human HCT116 cells after 48 hrs by WST1 assay. Format: functional, cell-based.
The subject of test [4] is SW-620. As to the kind of experiment: Induction of cell cycle arrest in human SW620 cells assessed as accumulation at G2/M phase at 10 uM after 15 hrs by propidium iodide cytofluorimetric analysis. It is filed as functional, cell-based.
In test [5] the test system is SW-620. Kind of test: Induction of apoptosis in human SW620 cells assessed as release of mitochondrial cytochrome c release to cytosol upto 48 hrs. Format: functional, cell-based. In outline: (§1)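 SW620 cells were treated for the indicated time intervals. Cytosolic and membrane fractions were separated by subcellular fractionation, and Bax and cytochrome c levels in each fraction were read by Western blot.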

In test [6] the test system is SW-620. As to the kind of experiment: Induction of apoptosis in human SW620 cells assessed as late apoptotic cells at 20 uM by annexin-V/propidium iodide staining. It is filed as functional. In outline: (§2)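 SW620 cells were treated for 48 h with or without 1 mM NAC. Cells were stained with annexin V and propidium iodide, and the apoptotic distribution was determined by flow cytometry.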

Test [7] has as its system SW-620. As to the kind of experiment: Induction of apoptosis in human SW620 cells assessed as caspase 3 activation at 10 uM by fluorescence microscopy in presence of N-acetyl-cysteine. It is filed as functional, cell-based.
Test [8] relates to MDA-MB-231 (Homo sapiens). As to the kind of experiment: Induction of apoptosis in human MDA-MB-231 cells assessed as change in cell morphology at 10 uM by fluorescence microscopy in presence of N-acetyl-cysteine.
The test system of test [9] is SW-620. Kind of test: Induction of apoptosis in human SW620 cells assessed as late apoptotic cells at 10 uM by annexin-V/propidium iodide staining in presence of N-acetyl-cysteine. It is filed as functional. An outline of the steps:
as §2

The test system of test [10] is SW-620. Kind of test: Induction of apoptosis in human SW620 cells assessed as PARP degradation at 10 uM by fluorescence microscopy. It is filed as functional, cell-based.
Test [11] has as its system SW-620. As to the kind of experiment: Induction of apoptosis in human SW620 cells assessed as PARP degradation at 10 uM by fluorescence microscopy in presence of N-acetyl-cysteine. Format: functional, cell-based.
In test [12] the test system is MDA-MB-231 (Homo sapiens). Kind of test: Induction of apoptosis in human MDA-MB-231 cells assessed as change in cell morphology at 10 uM by fluorescence microscopy.
Test [13] concerns SW-620. Kind of test: Induction of apoptosis in human SW620 cells assessed as increase in translocation of Bax to cytosol upto 48 hrs. Format: functional, cell-based. To be noted: in the assay text read “to membrane fraction” for “to cytosol”. In outline:
as §1

Test [14] relates to SW-620. As to the kind of experiment: Induction of apoptosis in human SW620 cells assessed as late apoptotic cells at 10 uM by annexin-V/propidium iodide staining. It is filed as functional. An outline of the steps:
as §2

The subject of test [15] is SW-620. As to the kind of experiment: Induction of apoptosis in human SW620 cells assessed as caspase 3 activation at 10 uM by fluorescence microscopy. Format: functional, cell-based.
In another test the test system is MCF-10A. Kind of test: Induction of cell cycle arrest in human MCF10A cells assessed as accumulation at G0/G1 phase at 10 uM after 15 hrs by propidium iodide cytofluorimetric analysis. Format: functional, cell-based.
A further test relates to MDA-MB-231. Kind of test: Induction of ROS generation in human MDA-MB-231 cells at 20 uM by fluorescence microscopy in presence of N-acetyl-cysteine. It is filed as functional, cell-based.

SMILES strings stand for the structures. Activity calls are given as the source filed them. No cut-off for these calls is given here.

For the molecule `COc1cc(/C=C/C(=O)C(C)(C)C(=O)/C=C/c2ccc(O)c(OC)c2)ccc1O`, it took 7 µM to inhibit growth in the test on SW-620 [1] by half (GI50).
Regarding `COc1cc(/C=C/C(=O)CC(=O)/C=C/c2ccc(O)c(OC)c2)ccc1O` [CURCUMIN], the concentration for 50% growth inhibition (GI50) in the test with SW-620 [1] came to 32 µM.
For the molecule `CC(=O)C(C)(C)C(=O)/C=C/c1ccccc1O`, in the test on SW-620 [1], growth was halved (GI50) at 40 µM. In addition, the “fold change (FC)” value with SW-620 [2] was 1.5.
For the molecule `CC(C)(C(=O)/C=C/c1ccccc1O)C(=O)/C=C/c1ccccc1O`, the outcome in the test on DLD-1, in the test on SW-620 [3], with HCT-116, with SW-620 [4], in the test on SW-620 [5] and in the test with SW-620 [10] was Active. The outcome (in test [12]; with SW-620 [13]; with SW-620 [15]; in the test on MCF-10A) was Active. The same molecule registered a 50% growth inhibitory concentration (GI50) with SW-620 [1] of 7 µM. The Activity is recorded as 78.77% in the test on SW-620 [6], 24.25% in the test with SW-620 [9] and 73.53% in the test on SW-620 [14]. Also, the “fold change (FC)” value in the test on SW-620 [2] is 1.5. In addition, the outcome (in the test on SW-620 [7]; in test [8]; with SW-620 [11]) was inactive.
Turning to `CC(=O)/C=C(O)/C=C/c1ccccc1O`, the “fold change (FC)” value in the test on SW-620 [2] stood at 1.5.
Consider `CC(=O)/C=C/c1ccccc1O`, for which the “fold change (FC)” value in the test on SW-620 [2] is listed as 1.5.
As to `O=C/C=C/c1ccccc1O` [2-HYDROXYCINNAMALDEHYDE], the result in the test on MDA-MB-231 was inactive. Besides, the GI50 in the test with SW-620 [1] came to 15 µM. For the same molecule, the “fold change (FC)” value in the test with SW-620 [2] was 1.5.
In the test on SW-620 [1], `O=C(/C=C(O)/C=C/c1ccccc1O)/C=C/c1ccccc1O` gave a concentration for 50% growth inhibition (GI50) of 35 µM. For the same molecule, the “fold change (FC)” value in the test with SW-620 [2] is given as 1.5.
For `CC(C)C(=O)/C=C/c1ccccc1O`, the “fold change (FC)” value in the test on SW-620 [2] is listed as 1.5.

One may read the GI50 as the concentration giving 50% growth inhibition. High values mean less potent growth inhibition, low ones more potent growth inhibition.
